{"source": "paper PMC2651159", "about": "(Bioorganic & medicinal chemistry letters, 2008)", "key": {"ChTS-DHFR [1]": {"target": "T1, ChTS-DHFR (Cryptosporidium hominis, UniProt A0A0S4TER9)", "assay": "Steady-state spectroscopic enzyme inhibition assay", "format": "biochemical", "conditions": "for Potency against ChTS-DHFR relative to FMN (in words): among the 50 compounds tested"}, "DHFR of ChTS-DHFR [2]": {"system": "DHFR of ChTS-DHFR", "assay": "DHFR single-enzyme turnover", "format": "biochemical, Cryptosporidium hominis", "conditions": "enzyme in five-fold excess of H2F"}, "TS reaction of ChTS-DHFR": {"system": "TS reaction of ChTS-DHFR", "assay": "Inhibition of the TS reaction alone", "format": "biochemical, Cryptosporidium hominis", "conditions": "300 μM FMN"}, "ChTS-DHFR [3]": {"target": "T1, ChTS-DHFR", "assay": "Pre-steady-state burst amplitude dose response", "format": "binding", "conditions": "substrate in slight excess over enzyme", "in_short": "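Pre-steady-state kinetics of the DHFR step were observed on the millisecond time scale, with H2F substrate in slight excess over ChTS-DHFR. Burst amplitude was recorded across a dose series of test compound. Amplitude versus concentration was fit to a hyperbolic curve to derive a dissociation constant (Kd).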"}, "ChTS-DHFR R190G mutant": {"system": "ChTS-DHFR R190G mutant", "assay": "Inhibition of mutant ChTS-DHFR R190G", "format": "biochemical, Cryptosporidium hominis", "conditions": "preliminary analysis"}, "DHFR of ChTS-DHFR [4]": {"system": "DHFR of ChTS-DHFR", "assay": "Steady-state competition assay", "format": "biochemical, Cryptosporidium hominis"}, "T. gondii TS-DHFR": {"target": "T2, T. gondii TS-DHFR (Toxoplasma gondii, UniProt Q07422)", "T2 sequence (Q07422 1-610)": "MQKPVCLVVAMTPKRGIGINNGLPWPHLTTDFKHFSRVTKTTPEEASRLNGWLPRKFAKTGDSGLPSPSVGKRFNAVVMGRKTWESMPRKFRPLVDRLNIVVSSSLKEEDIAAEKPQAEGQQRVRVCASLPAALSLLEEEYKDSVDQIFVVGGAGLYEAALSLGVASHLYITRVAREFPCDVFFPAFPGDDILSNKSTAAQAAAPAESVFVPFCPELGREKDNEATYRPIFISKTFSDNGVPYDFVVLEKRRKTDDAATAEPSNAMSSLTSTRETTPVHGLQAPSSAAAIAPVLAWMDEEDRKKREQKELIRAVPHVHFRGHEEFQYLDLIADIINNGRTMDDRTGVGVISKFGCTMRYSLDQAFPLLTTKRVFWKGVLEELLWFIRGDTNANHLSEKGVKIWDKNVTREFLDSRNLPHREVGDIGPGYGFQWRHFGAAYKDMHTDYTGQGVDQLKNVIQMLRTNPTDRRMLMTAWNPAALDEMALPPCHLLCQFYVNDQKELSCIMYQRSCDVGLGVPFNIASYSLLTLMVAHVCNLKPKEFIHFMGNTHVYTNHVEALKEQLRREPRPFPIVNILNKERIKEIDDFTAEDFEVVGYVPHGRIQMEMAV", "assay": "Enzyme inhibition assay, T. gondii TS-DHFR", "format": "biochemical", "in_short": "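IC50 determined for the test compound against T. gondii TS-DHFR. Enzyme and ligand concentrations were the same as in parallel runs on C. hominis TS-DHFR, human DHFR and human TS. Values are averages of at least three independent experiments.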"}, "[5]": {"system": "Cryptosporidium parasite growth", "conditions": "cited from earlier work"}}, "data": [{"smiles": "CC(=O)N[C@@H]1[C@@H](O)[C@H](O[C@@H]2O[C@H](CO)[C@@H](O)[C@H](O)[C@H]2NC(C)=O)[C@@H](CO)O[C@H]1O", "note": "[Chitodextrin]", "values": [{"measurement": "IC50", "setting": "ChTS-DHFR [1]", "result": "> 500", "unit": "µM"}]}, {"smiles": "C[C@H]1O[C@@H](O[C@H]2[C@@H](O)C[C@H](O[C@H]3[C@@H](O)C[C@H](O[C@H]4CC[C@@]5(C)[C@H](CC[C@@H]6[C@@H]5C[C@@H](O)[C@]5(C)[C@@H](C7=CC(=O)OC7)CC[C@]65O)C4)O[C@@H]3C)O[C@@H]2C)C[C@H](O)[C@@H]1O", "note": "[Digoxin, reference compound]", "values": [{"measurement": "IC50", "setting": "ChTS-DHFR [1]", "result": "> 500", "unit": "µM"}]}, {"smiles": "Cc1cc2nc3c(=O)[nH]c(=O)nc-3n(C[C@H](O)[C@H](O)[C@H](O)COP(=O)(O)O)c2cc1C", "note": "[FMN, Flavin mononucleotide]", "values": [{"measurement": "Effect on rate of chemistry, DHFR single turnover", "setting": "DHFR of ChTS-DHFR [2]; 500 μM FMN", "result": "no decrease"}, {"measurement": "Effect on amplitude of the single-turnover plot", "setting": "DHFR of ChTS-DHFR [2]", "result": "dose-dependent decrease"}, {"measurement": "Inhibition of the TS reaction alone", "setting": "TS reaction of ChTS-DHFR", "result": "little inhibition"}, {"measurement": "Effect on DHFR burst amplitude", "setting": "ChTS-DHFR [3]", "result": "dose-dependent decrease"}, {"measurement": "Inhibitory effect on R190G mutant less than that against WT ChTS-DHFR", "setting": "ChTS-DHFR R190G mutant", "result": "approximately 20%"}, {"measurement": "Change in IC50 on varying enzyme concentration", "setting": "ChTS-DHFR [1]; enzyme concentration varied from 80 to 250 nM", "result": "no resulting change"}, {"measurement": "Mode of inhibition with respect to H2folate", "setting": "DHFR of ChTS-DHFR [4]; 200 μM FMN", "result": "noncompetitive (mixed)"}, {"measurement": "Mode of inhibition with respect to NADPH", "setting": "DHFR of ChTS-DHFR [4]; 200 μM FMN", "result": "uncompetitive"}, {"measurement": "Vmax, H2F varied", "setting": "DHFR of ChTS-DHFR [4]; in the presence of 200 μM FMN (no inhibitor: 2.35 ± 0.04)", "result": "1.8 ± 0.1", "unit": "µmol/min"}, {"measurement": "Vmax, NADPH varied", "setting": "DHFR of ChTS-DHFR [4]; in the presence of 200 μM FMN (no inhibitor: 2.37 ± 0.03)", "result": "1.77 ± 0.01", "unit": "µmol/min"}, {"measurement": "Inhibition of TS-DHFR from Toxoplasma gondii (in words)", "setting": "T. gondii TS-DHFR", "result": "did not inhibit"}]}, {"smiles": "CC(=O)N1CCN(c2ccc(OCC3COC(Cn4ccnc4)(c4ccc(Cl)cc4Cl)O3)cc2)CC1", "note": "(stereo not drawn) [Ketoconazole, reference compound]", "values": [{"measurement": "IC50", "setting": "ChTS-DHFR [1]", "result": "> 500", "unit": "µM"}]}, {"smiles": "COc1cccc2c1C(=O)C1=C(C2=O)C(O)C2=C(C1O)[C@@H](C[C@@H]1C[C@H](N)[C@@H](O)[C@H](C)O1)C[C@@](O)(/C(C)=N/NC(=O)c1ccccc1)C2", "note": "(stereo partly drawn) [Rubidazone]", "values": [{"measurement": "IC50", "setting": "ChTS-DHFR [1]", "result": "> 500", "unit": "µM"}]}, {"smiles": "COC1=C(N)C(=O)c2nc(-c3nc(C(=O)O)c(C)c(-c4ccc(OC)c(OC)c4O)c3N)ccc2C1=O", "note": "[Streptonigrin]", "values": [{"measurement": "Potency against ChTS-DHFR relative to FMN (in words)", "setting": "ChTS-DHFR [1]", "result": "comparable potency"}]}, {"smiles": "CC(=O)Oc1ccccc1C(=O)Nc1ncc([N+](=O)[O-])s1", "note": "[nitazoxanide]", "values": [{"measurement": "Concentration range inhibiting parasite growth", "setting": "[5]", "result": "1 to 40", "unit": "µM"}]}, {"smiles": "Cc1cc2nc3c(=O)[nH]c(=O)nc-3n(C[C@H](O)[C@H](O)[C@H](O)CO)c2cc1C", "note": "[riboflavin]", "values": [{"measurement": "Potency against ChTS-DHFR relative to FMN (in words)", "setting": "ChTS-DHFR [1]", "result": "comparable potency"}]}]}
